Values after ≈ are worked out from the molar mass of the structure shown. Active and inactive are the calls of the source. No cut-off for these calls is given here.
Key:
[1] = Inhibition of Bacillus subtilis topoisomerase 4
[2] = Inhibition of Bacillus subtilis gyrase
[3] = system: Streptococcus pneumoniae; test: Antibacterial activity against penicillin-resistant Streptococcus pneumoniae 700677; assay type: functional
Procedure, shortened: (§1)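 Streptococci tested by CLSI broth microdilution in Mueller-Hinton broth with 5% defibrinated horse blood, log-phase inoculum at 1 x 10^5 CFU/ml. Incubated 37°C with shaking, 16 to 20 h, in 5% humidified CO2. Compounds at 1% DMSO final. MIC is the lowest concentration without growth by OD600. Quadruplicate; highest MIC reported.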

[4] = Therapeutic index, CC50 for MRC5 cells/MIC for Staphylococcus aureus Smith; assay type: cell-based; settings: human
[5] = system: Staphylococcus aureus; test: Antibacterial activity against Staphylococcus aureus Smith in presence of 10% FCS; assay type: functional
[6] = system: Enterococcus faecium; test: Antibacterial activity against vancomycin-resistant Enterococcus faecium B42762; assay type: functional
Procedure, shortened: (§2)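 Broth microdilution per CLSI with modified incubation. Log-phase cultures in cation-adjusted Mueller-Hinton broth, seeded at 1 x 10^5 CFU/ml. Compounds from DMSO stocks, 1% DMSO final. Incubated 37°C, 16 to 20 h, shaken. Growth read as OD600. MIC is the lowest concentration with no apparent growth. Run in quadruplicate; highest value reported.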

[7] = system: Staphylococcus aureus; test: Antibacterial activity against methicillin-resistant Staphylococcus aureus 1132; assay type: functional; procedure, shortened: as §2
[8] = system: Bacillus thuringiensis; test: Antibacterial activity against Bacillus thuringiensis 33679; assay type: functional
[9] = system: Staphylococcus aureus; test: Antibacterial activity against Staphylococcus aureus 25923; assay type: functional; procedure, shortened: as §2
[10] = system: Enterococcus faecalis; test: Antibacterial activity against Enterococcus faecalis 29212; assay type: functional; procedure, shortened: as §2
[11] = system: Streptococcus pneumoniae; test: Antibacterial activity against penicillin-resistant Streptococcus pneumoniae 700673; assay type: functional; procedure, shortened: as §1
[12] = system: Enterococcus faecium; test: Antibacterial activity against vancomycin and linezolid-resistant Enterococcus faecium F118; assay type: functional; procedure, shortened: as §2
[13] = system: Staphylococcus aureus; test: Antibacterial activity against HB-EMAU-resistant Staphylococcus aureus Smith; assay type: functional; procedure, shortened: as §2
[14] = system: Enterococcus faecalis; test: Antibacterial activity against vancomycin-resistant Enterococcus faecalis 700802; assay type: functional; procedure, shortened: as §2
[15] = system: Staphylococcus aureus; test: Antibacterial activity against Staphylococcus aureus Smith 13709; assay type: functional; procedure, shortened: as §2
[16] = system: Bacillus cereus; test: Antibacterial activity against Bacillus cereus 4342; assay type: functional
[17] = system: Staphylococcus aureus; test: Antibacterial activity against mupirocin-sensitive Staphylococcus aureus 2529; assay type: functional
[18] = system: Escherichia coli; test: Antibacterial activity against Escherichia coli J53; assay type: functional
[19] = system: Klebsiella pneumoniae; test: Antibacterial activity against Klebsiella pneumoniae 5657; assay type: functional
[20] = system: Enterococcus faecalis; test: Antibacterial activity against vancomycin-resistant Enterococcus faecalis 51575; assay type: functional; procedure, shortened: as §2
[21] = system: Bacillus subtilis; test: Inhibition of DNA synthesis in Bacillus subtilis BD54; assay type: functional, organism-based
Procedure, shortened: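 B. subtilis BD54 grown to log phase in C plus 50 medium; compound in DMSO added with [8-3H]adenine at time zero, at 5x or 1x MIC; samples over time. DNA = alkali-insensitive TCA-insoluble label; RNA = total TCA-insoluble minus DNA. Effect judged against diluent-control incorporation.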

[22] = system: Streptococcus pneumoniae; test: Antibacterial activity against penicillin-resistant Streptococcus pneumoniae 700671; assay type: functional; procedure, shortened: as §1
[23] = system: Staphylococcus aureus; test: Antibacterial activity against HB-EMAU-resistant and ciprofloxacin-resistant Staphylococcus aureus Smith; assay type: functional; procedure, shortened: as §2
[24] = system: Staphylococcus aureus; test: Antibacterial activity against ciprofloxacin-resistant Staphylococcus aureus Smith; assay type: functional; procedure, shortened: as §2
[25] = system: Streptococcus pneumoniae; test: Antibacterial activity against penicillin-resistant Streptococcus pneumoniae 700674; assay type: functional; procedure, shortened: as §1
[26] = system: Stenotrophomonas maltophilia; test: Antibacterial activity against Stenotrophomonas maltophilia 13637; assay type: functional
[27] = system: Staphylococcus aureus; test: Antibacterial activity against methicillin-resistant Staphylococcus aureus B42876; assay type: functional; procedure, shortened: as §2
[28] = system: Staphylococcus aureus; test: Antibacterial activity against mupirocin-resistant Staphylococcus aureus 777; assay type: functional; procedure, shortened: as §2
[29] = system: Bacillus thuringiensis; test: Antibacterial activity against Bacillus thuringiensis 10792; assay type: functional
[30] = system: Pseudomonas aeruginosa; test: Antibacterial activity against Pseudomonas aeruginosa 27853; assay type: functional
[31] = system: Streptococcus pneumoniae; test: Antibacterial activity against Streptococcus pneumoniae 49619; assay type: functional; procedure, shortened: as §1
[32] = system: Bacillus cereus; test: Antibacterial activity against Bacillus cereus 6464; assay type: functional
[33] = system: Staphylococcus aureus; test: Antibacterial activity against Staphylococcus aureus 1081; assay type: functional; procedure, shortened: as §2
[34] = system: Streptococcus pyogenes; test: Antibacterial activity against Streptococcus pyogenes 12344; assay type: functional
[35] = system: Enterococcus faecium; test: Antibacterial activity against vancomycin-resistant Enterococcus faecium 1644; assay type: functional; procedure, shortened: as §2
[36] = system: Staphylococcus aureus; test: Antibacterial activity against methicillin-resistant Staphylococcus aureus 1094; assay type: functional; procedure, shortened: as §2
[37] = system: Streptococcus pneumoniae; test: Antibacterial activity against penicillin-resistant Streptococcus pneumoniae 700670; assay type: functional; procedure, shortened: as §1
[38] = system: Bacillus subtilis; test: Antibacterial activity against Bacillus subtilis BD54; assay type: functional
[39] = system: Staphylococcus aureus; test: Antibacterial activity against methicillin-resistant Staphylococcus aureus 1123; assay type: functional; procedure, shortened: as §2
[40] = system: Enterococcus faecium; test: Antibacterial activity against Enterococcus faecium 19434; assay type: functional; procedure, shortened: as §2
[41] = system: Bacillus anthracis; test: Antibacterial activity against Bacillus anthracis Sterne; assay type: functional
[42] = system: Escherichia coli; test: Antibacterial activity against ciprofloxacin-resistant Escherichia coli XL1-Blue; assay type: functional; procedure, shortened: as §2
[43] = Cytotoxicity against human MRC5 cells; assay type: cell-based
Procedure, shortened: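 MRC-5 human diploid fibroblasts, 4 x 10^3 cells per well, exposed to compound from DMSO stock (final 1%) in minimal essential medium with 10% fetal calf serum for 72 h at 37°C beside a DMSO-only control.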

[44] = system: Enterococcus faecalis; test: Antibacterial activity against vancomycin-resistant Enterococcus faecalis 51299; assay type: functional; procedure, shortened: as §2

`CCn1cc(C(=O)O)c(=O)c2ccc(C)nc21` [NALIDIXIC ACID] showed an IC50 [1] of 1090 µM and an IC50 [2] of 149 µM.

Compound `CC1CN(c2c(F)cc3c(=O)c(C(=O)O)cn(C4CC4)c3c2F)CCN1` (stereo unspecified) has an IC50 [1] of 4.2 µM, an MIC [3] of 0.625 µg/mL (≈ 1.72 µM) and a selectivity ratio [4] greater than 1000. The MIC [5] was 0.078 µg/mL, the MIC [6] was 40 µg/mL (≈ 110 µM) and the MIC [7] was 0.156 µg/mL (≈ 0.429 µM). It also gave an MIC [8] of 0.078 µg/mL (≈ 0.215 µM), an MIC [9] of 0.156 µg/mL (≈ 0.429 µM) and an MIC [10] of 0.313 µg/mL (≈ 0.861 µM). It also gave an MIC [11] of 0.156 µg/mL (≈ 0.429 µM), an MIC [12] of 80 µg/mL (≈ 220 µM) and an IC50 [2] of 5.6 µM. It also gave an MIC [13] of 0.078 µg/mL (≈ 0.215 µM), an MIC [14] of 0.313 µg/mL (≈ 0.861 µM) and an MIC [15] of 0.078 µg/mL (≈ 0.215 µM). It also gave an MIC [16] of 0.078 µg/mL (≈ 0.215 µM), an MIC [17] of 80 µg/mL (≈ 220 µM) and an MIC [18] of 0.01 µg/mL (≈ 0.0275 µM). The MIC [19] was 0.156 µg/mL (≈ 0.429 µM), the MIC [20] was 0.313 µg/mL (≈ 0.861 µM) and the Activity [21] was “Active”. It also gave an MIC [22] of 0.313 µg/mL (≈ 0.861 µM), an MIC [23] of 5 µg/mL (≈ 13.8 µM) and an MIC [24] of 5 µg/mL (≈ 13.8 µM). The MIC [25] was 0.625 µg/mL (≈ 1.72 µM), the MIC [26] was 0.078 µg/mL (≈ 0.215 µM) and the MIC [27] was 80 µg/mL (≈ 220 µM). It also gave an MIC [28] of 40 µg/mL (≈ 110 µM), an MIC [29] of 0.156 µg/mL (≈ 0.429 µM) and an MIC [30] of 0.313 µg/mL (≈ 0.861 µM). The MIC [31] was 0.313 µg/mL (≈ 0.861 µM), the MIC [32] was 0.078 µg/mL (≈ 0.215 µM) and the MIC [33] was 10 µg/mL (≈ 27.5 µM). It also gave an MIC [34] of 0.156 µg/mL (≈ 0.429 µM), an MIC [35] of 40 µg/mL (≈ 110 µM) and an MIC [36] of 20 µg/mL (≈ 55 µM). It also gave an MIC [37] of 0.313 µg/mL (≈ 0.861 µM), an MIC [38] of 0.039 µg/mL (≈ 0.107 µM) and an MIC [39] of 20 µg/mL (≈ 55 µM). The MIC [40] was 10 µg/mL (≈ 27.5 µM), the MIC [41] was 0.039 µg/mL (≈ 0.107 µM) and the MIC [42] was 40 µg/mL (≈ 110 µM). The CC50 [43] was greater than 80 µg/mL and the MIC [44] was 0.313 µg/mL (≈ 0.861 µM).

Source: ChEMBL document CHEMBL1142158, “Antibacterial activity and mechanism of action of a novel anilinouracil-fluoroquinolone hybrid compound” (Antimicrob Agents Chemother, 2007)
